Measurements as given in the EternaBench riboswitch data.

System: MS2 coat protein
Assay: apparent Kd, MS2 coat protein; higher = weaker binding; RNA-MaP array; FMN 200 µM where present
How it was run: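 The titrant was SNAP-549-labelled MS2 coat protein, run from 0.7 or 1.5 nM in doubling steps to 3 µM. It was applied to designs transcribed by stalled E. coli RNA polymerase on Illumina sequencing-chip clusters, without ligand first and then with constant ligand, in 100 mM Tris-HCl pH 7.5, 80 mM KCl, 4 mM MgCl2, BSA, DTT, yeast tRNA and Tween-20. The apparent Kd is the median of filtered per-cluster binding-curve fits, with green signal normalised to red-channel RNA signal and control-cluster median Fmax.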

[1] = designed as: OFF switch for flavin mononucleotide, no ligand
[2] = ligand present: flavin mononucleotide, designed as: OFF switch for flavin mononucleotide
[3] = designed as: ON switch for flavin mononucleotide, no ligand
[4] = ligand present: flavin mononucleotide, designed as: ON switch for flavin mononucleotide

Sequence | apparent Kd [1] | apparent Kd [2] | apparent Kd [3] | apparent Kd [4]
AACAUGUCAGGAUAUGCGAAGGCGUCUGACAGACGAGGCUAGCAGAAGGGACAUGAGGAUCACCCAUGUAAAAA | 98.9 nM | 129 nM |  | 
AACAUGUGAGGAUAUUAGUUGUACGUCAAUAGACGUAUAAGUGAGAAGGCACAUGAGGAUCACCCAUGUUCCUG | 43.7 nM | 464 nM |  | 
AACCACCGCACGGACACGUCGAGUCAGGAUAUACAUGAGGAUCACCCAUGUGAAGGCCGGCUCAUGUAGAAGGGACAGGCGUUG | 11.4 nM | 15.7 nM |  | 
AACCGACAUGAGGAUCACCCAUGUCAGGAUAUGGACUGACACCCAAAGGGUGGAGGAACCAGAAGGGACUGGGC | 39.9 nM | 101 nM |  | 
AACCUCGGAGGAUAUACCUACCGAUUCACAAGUGUCACAUCACAUGAGGAUCACCCAUGUAGAAGGUCGAGGCG | 30 nM | 97.1 nM |  | 
AACGAGCAAGAUUAUUAUGAAUAAACAUGAGGAUCACCCAUGUAGGAUAUGCAGUGGAAUACACUGCAGAAGGACAUAAGCUCG | 7.2 nM | 19 nM |  | 
AACGAGCUAGGAUAUGCACGGAAAAGCGUGGUCACUUAUGGACAUGAGGAUCACCCAUGUAGAAGGAGCGACGC | 22.5 nM | 18.9 nM |  | 
AACGCAGAAAUCGCAAUACAUGAGGAUCACCCAUGUAGAUCACAGGAUAUGGUCUAGUCAGUGGUCCAGAAGGGUGAUCAGAAC |  |  | 66.4 nM | 38.6 nM
AACGGAAUGUAGAAGGGUGACAUGAGGAUCACCCAUGUUCACAUGCGUAUUAAAGUAUGUGAACCACAGGAUAUACUGUCCGUG |  |  | 56.8 nM | 130 nM
AACGUCGAAGGAUAUACAUGAGGAUCACCCAUGUGGGACCUGUAGUCUCACCCAUCGUGUAGAAGGUUGAGGCA | 32.2 nM | 29.7 nM |  | 
AACUAGCUAGGAUAUACAUGAGGAUCACCCAUGUAAAAAAAAAAAAAAAGAUAUAUAUGUAGAAGGAGCUAGUA | 33.7 nM | 44.9 nM |  | 
AACUGACAUGAGGAUCACCCAUGUCAGGAUAUGCUUCAUAAAAUAAAAAUAAAAUGAUGCAGAAGGGACAUGGA | 27.1 nM | 39.6 nM |  | 
AACUUGUCAGGAUAUCUUACAUUUGCAUCAUAGUUACCAUUGGAGAAGGGACAUGAGGAUCACCCAUGUUUGGU | 41.3 nM | 39.3 nM |  | 
AAGAAACAUGAGGAUCACCCAUGUAAAUUCAAGAGAGGAUAUCGUACAUGGAAGAUUCAACGAGAAGGCUCUAGAA |  |  | 36.5 nM | 18.4 nM
AAGAACGCAGGAUAUAUUAAGGGACAAAGAAGGAAGAAUAAACAUGAGGAUCACCCAUGUAGAAGGGCGAAGAA | 60.5 nM | 58 nM |  | 
AAGAACUUAGGAUAUACAUGAGGAUCACCCAUGUAGCUUCACUUGGGCCUGAGCCCGUGUAGAAGGAAGAAAAU | 87.9 nM | 59 nM |  | 
AAGAAGAACGUAGGAUAUCAAUGAGGAUCACCCUGAGAAGGACGUGAGGACAUGAGGAUCACCCAUGUGGAUCACCCAUGUCAU | 168 nM | 130 nM |  | 
AAGAAGGACGCAGGAUAUCCAGGACCUCCCGCAGGAGAAGGGCGAGACAUGUGGAUCACCCAGACAUGAGGAUCACCCAUGUAG | 22.5 nM | 21 nM |  | 
AAGAAGUCAGGAUAUGCAUGGCGGGACUUGCGUCGUGGCGUGCAGAAGGGACAUGAGGAUCACCCAUGUAAAGU | 49 nM | 45.4 nM |  | 
AAGAAGUGAGGAUAUGCUGCUCGUCACUUGCGUGAUGAGUAGCAGAAGGCACAUGAGGAUCACCCAUGUAAAGA | 44 nM | 53 nM |  | 
AAGACACAUGAGGAUCACCCAUGUUAGGAUAUACGCAUGCAUGCAUGCAUGCAUGCAAGUAGAAGGAACCAUGC | 30.5 nM | 30.6 nM |  | 
AAGAGCGAUUCUCCCUUCCUACAUGAGGAUCACCCAUGUACGAGAAGGCGCCGCGUAUACAACGGUGAGGAUAUCGUGCGUUAC | 4.45 nM | 4.98 nM |  | 

Sequence | apparent Kd [1] | apparent Kd [2] | apparent Kd [3] | apparent Kd [4]
AAGAGGAAAGCAGGAUAUCUAUAGGCUCCUUAACAUGAGGAUCACCCAUGUAGAGAAGGGCUAAGACCGACUCUUCGGAGUUGG | 8.69 nM | 25.3 nM |  | 
AAGAGUACAGGAUAUACAUGAGGAUCACCCAUGUGAAAAUUAAGUGGCGUACCACAAAGUAGAAGGGUACUGGA | 22.4 nM | 50.8 nM |  | 
AAGAGUAGAGGAUAUACAUGAGGAUCACCCAUGUAAUCCGGAUAAGGAAGCAUGUCGUGUAGAAGGCUGCAUGA | 15.2 nM | 12.4 nM |  | 
AAGCACGAAGAUUAUUAUGAAUAAACAUGAGGAUCACCCAUGUAGGAUAUCGACUCGAAUAGAGUCGAGAAGGACAUAACGUGC | 6.85 nM | 20.7 nM |  | 
AAGCCCUGAGGAUAUCCCAACUCGCACAUGAGGAUCACCCAUGUCCUUCUCUGGGCUUCGGGAGAAGGCAGGUCUC | 90.3 nM | 305 nM |  | 
AAGCGAGGGACAGGAUAUGCGGCAAAACUCGCCGCAGAAGGGUCGACAUGAGGAUCACCCAUGUCCUUACGCUCCAAGUAGAGG |  |  | 213 nM | 359 nM
AAGCGAGGGACAGGAUAUGCGGCGAAAUUCUCCGCAGAAGGGUCGACAUGAGGAUCACCCAUGUCCUUACGCUCCAAGUAGAGG |  |  | 324 nM | 467 nM
AAGCUGUCAGGAUAUCGUUAAUUUAGUUGUUUGUAUUAGUUCGAGAAGGGACAUGAGGAUCACCCAUGUAUAUA | 37.8 nM | 76.8 nM |  | 
AAGGAUAGAGGAUAUACAUAGAUACAGAUUCGUGUAGAACUACAUGAGGAUCACCCAUGUAGAAGGCUAUCCUA | 16.8 nM | 46 nM |  | 
AAGGAUAGAGGAUAUACAUAGAUACAGAUUCGUGUAGUCCUACAUGAGGAUCACCCAUGUAGAAGGCUAUCCUA | 11.8 nM | 22.9 nM |  | 
AAGGAUCGAGGAUAUACAUAGAUACAGAUACAUGUAGACCUACAUGAGGAUCACCCAUGUAGAAGGCGAUCAUA | 18.8 nM | 33.7 nM |  | 
AAGGCACCUGAGAAGGGUACAUGAGGAUCACCCAUGUGGCUAUUUGUGCGUCGUUGACCAAGUGUACAGGAUAUUAGGGAACGU | 98 nM | 32.4 nM |  | 
AAGGUGUAAGGAUAUGCUGCUCGUCACUUGCGUGAUGAGUAGCAGAAGGUACAUGAGGAUCACCCAUGUAAAAA | 27.9 nM | 34.6 nM |  | 
AAGUACCGGUGAGGAUAUUUUUAAUAGAACUUUAUGAUAUACAUGAGGAUCACCCAUGUUACUUUAAAGAAGGCAUCGGAUAAA | 18.3 nM | 14.6 nM |  | 
AAGUAGAUCCGAGGAUAUACAUUGCGGAAACGCAACAUGAGGAUCACCCAUGUAGAAGGCGGAUCUACAGGUACUAAAGUACCA | 10 nM | 17 nM |  | 
AAGUAGGGAGGAUAUACAUGGAUAUACAUUCAUGUGGACCUACAUGAGGAUCACCCAUGUAGAAGGCCCUAAUA | 37.1 nM | 43.5 nM |  | 
AAGUAGGUAGGAUAUACAUGGAUAUACAUUCAUGUGGACCUACAUGAGGAUCACCCAUGUAGAAGGACCUACUA | 36.9 nM | 79.1 nM |  | 
AAGUCACAUGAGGAUCACCCAUGUCGUAAACGAUGAGGAUAUAGGAAAAAAAAAAAAAAACUAGAAGGUAUAACAA |  |  | 69.3 nM | 69.1 nM
AAGUCACAUGAGGAUCACCCAUGUCGUAAACGAUGAGGAUAUAGGAACGAAAGAAAAAAACUAGAAGGUAUAACAA |  |  | 52.2 nM | 52 nM
AAGUCUGGACGAGGAUAUCAGUUGUAUCUGGCGUCAACAUGAGGAUCACCCAUGUUGCUAUAGGGUGAGAAGGCGUUUGGGCAA |  |  | 92.6 nM | 22.8 nM
AAGUCUGGAUGAGGAUAUCAGCUGUAACUGACGUCGACAUGAGGAUCACCCAUGUUGCUAUAGGGUGAGAAGGCAUUUGGGCAA |  |  | 106 nM | 28.6 nM
